In ChEMBL document CHEMBL4014308, “Amphiphilic Tobramycin-Lysine Conjugates Sensitize Multidrug Resistant Gram-Negative Bacteria to Rifampicin and Minocycline” (J Med Chem, 2017):
The source made the active and inactive calls. The rule behind the calls is not given here.

Experiments:
Staphylococcus aureus = assay: Antibacterial activity against Staphylococcus aureus ATCC 29213 after 18 hrs by microtiter dilution assay; assay type: functional; settings: ATCC 29213, 18 h
Method in brief: (§1)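 Broth microdilution following CLSI guidelines. An overnight culture was adjusted to 0.5 McFarland in saline, then diluted 1:50 in Mueller-Hinton broth. This inoculum was added in equal volume to 2-fold serial dilutions of agent in MHB and incubated 18 h at 37 °C. MIC was the lowest concentration with no visible growth.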

Streptococcus pneumoniae = assay: Antibacterial activity against Streptococcus pneumoniae ATCC 49619 after 18 hrs by microtiter dilution assay; assay type: functional; settings: ATCC 49619, 18 h
Method in brief: (§2)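 Broth microdilution per CLSI. Overnight culture adjusted to 0.5 McFarland in saline, diluted 1:50 in Mueller-Hinton broth, and added to an equal volume of 2-fold serial compound dilutions in MHB. Incubated 18 h at 37 °C. MIC taken as the lowest concentration with no visible growth.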

Pseudomonas aeruginosa [1] = assay: Antibacterial activity against gentamicin-resistant Pseudomonas aeruginosa isolate CAN-ICU 62308 after 18 hrs by microtiter dilution assay; assay type: functional; settings: isolate CAN-ICU 62308, 18 h; method in brief: as §1
[2] = system: Stenotrophomonas maltophilia; assay: Antibacterial activity against Stenotrophomonas maltophilia isolate CAN-ICU 62584 after 18 hrs by microtiter dilution assay; assay type: functional; settings: isolate CAN-ICU 62584, 18 h; method in brief: as §2
Pseudomonas aeruginosa [3] = assay: Antibacterial activity against multidrug/extremely drug-resistant/colistin-resistant Pseudomonas aeruginosa isolate 91433 after 18 hrs by microtiter dilution assay; assay type: functional; settings: isolate 91433, 18 h; method in brief: as §1
Pseudomonas aeruginosa [4] = assay: Antibacterial activity against multidrug/extremely drug-resistant/colistin-resistant Pseudomonas aeruginosa isolate 101243 after 18 hrs by microtiter dilution assay; assay type: functional; settings: isolate 101243, 18 h; method in brief: as §1
Pseudomonas aeruginosa [5] = assay: Synergistic antibacterial activity against Pseudomonas aeruginosa PAO1 after 18 hrs in presence of colistin by checkerboard assay; assay type: functional; settings: PAO1, 18 h
Method in brief: (§3)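 Checkerboard in MHB: antibiotic diluted along one axis and adjuvant along the other (10 × 7 matrix). Inoculum was a 1:50 dilution in MHB of a 0.5 McFarland saline suspension; incubated 18 h at 37 °C. Each FIC = concentration in the no-growth well divided by the MIC alone; FIC index = sum of both FICs. ≤0.5 synergy, 0.5–4 no interaction, ≥4 antagonism.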

Pseudomonas aeruginosa [6] = assay: Synergistic antibacterial activity against Pseudomonas aeruginosa PAO1 after 18 hrs in presence of amikacin by checkerboard assay; assay type: functional; settings: PAO1, 18 h; method in brief: as §3
Pseudomonas aeruginosa [7] = assay: Synergistic antibacterial activity against Pseudomonas aeruginosa PAO1 after 18 hrs in presence of meropenem by checkerboard assay; assay type: functional; settings: PAO1, 18 h; method in brief: as §3
Pseudomonas aeruginosa [8] = assay: Synergistic antibacterial activity against Pseudomonas aeruginosa PAO1 after 18 hrs in presence of vancomycin by checkerboard assay; assay type: functional; settings: PAO1, 18 h; method in brief: as §3
Pseudomonas aeruginosa [9] = assay: Potentiation of meropenem-induced antibacterial activity against Pseudomonas aeruginosa PAO1 at 4 ug/ml after 18 hrs by checkerboard assay; assay type: functional
Method in brief: (§4)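 Checkerboard in Mueller-Hinton broth: antibiotic serially diluted along one axis and adjuvant along the other (10 × 7 matrix). Inoculum from a 0.5 McFarland saline suspension diluted 1:50 in MHB; 18 h at 37 °C, then plate read. MIC is the lowest concentration with no growth. FIC of each agent is its concentration in a no-growth well divided by its MIC alone; FIC index is the sum of both. FIC index ≤0.5 counts as synergy.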

Pseudomonas aeruginosa [10] = assay: Potentiation of rifampicin-induced antibacterial activity against multidrug/extremely drug-resistant/colistin-susceptible Pseudomonas aeruginosa isolate 101885 assessed as fold reduction in rifampicin MIC at 4 ug/ml after 18 hrs by checkerboard assay relative to control; assay type: functional
Method in brief: (§5)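 Checkerboard in Mueller-Hinton broth, 10 × 7 matrix, with the adjuvant held at 4 µg/mL. Inoculum from a 0.5 McFarland suspension diluted 1:50; 18 h at 37 °C. Antibiotic MIC (lowest concentration with no growth) with adjuvant is compared with the antibiotic MIC alone, giving a fold reduction.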

Pseudomonas aeruginosa [11] = assay: Potentiation of rifampicin-induced antibacterial activity against multidrug/extremely drug-resistant/colistin-susceptible Pseudomonas aeruginosa isolate P259-96918 at 4 ug/ml after 18 hrs by checkerboard assay; assay type: functional; method in brief: as §4
Pseudomonas aeruginosa [12] = assay: Potentiation of minocycline-induced antibacterial activity against multidrug/extremely drug-resistant/colistin-susceptible Pseudomonas aeruginosa isolate P264-104354 at 4 ug/ml after 18 hrs by checkerboard assay; assay type: functional; method in brief: as §4
Pseudomonas aeruginosa [13] = assay: Potentiation of minocycline-induced antibacterial activity against multidrug/extremely drug-resistant/colistin-resistant Pseudomonas aeruginosa isolate 91433 assessed as fold reduction in minocycline MIC at 4 ug/ml after 18 hrs by checkerboard assay relative to control; assay type: functional; method in brief: as §5
Pseudomonas aeruginosa [14] = assay: Potentiation of minocycline-induced antibacterial activity against multidrug/extremely drug-resistant/colistin-resistant Pseudomonas aeruginosa isolate 91433 at 4 ug/ml after 18 hrs by checkerboard assay; assay type: functional; method in brief: as §4
Pseudomonas aeruginosa [15] = assay: Potentiation of rifampicin-induced antibacterial activity against multidrug/extremely drug-resistant/colistin-resistant Pseudomonas aeruginosa isolate 91433 at 4 ug/ml after 18 hrs by checkerboard assay; assay type: functional; method in brief: as §4
Acinetobacter baumannii [16] = assay: Antibacterial activity against multidrug-resistant Acinetobacter baumannii AB031 after 18 hrs by microtiter dilution assay; assay type: functional; settings: AB031, 18 h; method in brief: as §1
Klebsiella pneumoniae = assay: Antibacterial activity against multidrug-resistant Klebsiella pneumoniae 116381 after 18 hrs by microtiter dilution assay; assay type: functional; settings: Klebsiella pneumoniae, 116381, 18 h; method in brief: as §1
Acinetobacter baumannii [17] = assay: Synergistic antibacterial activity against multidrug-resistant Acinetobacter baumannii AB027 after 18 hrs in presence of rifampicin by checkerboard assay; assay type: functional; settings: AB027, 18 h
Method in brief: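 Checkerboard in MHB with a 10 × 7 matrix: antibiotic serially diluted along one axis, adjuvant along the other. Inoculum was a 1:50 dilution of a 0.5 McFarland suspension, incubated 18 h at 37 °C and read on a plate reader. Each FIC is the concentration in a no-growth well divided by the MIC alone; FIC index is their sum, with ≤0.5 taken as synergy.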

Acinetobacter baumannii [18] = assay: Potentiation of minocycline-induced antibacterial activity against multidrug-resistant Acinetobacter baumannii AB030 at 4 ug/ml after 18 hrs by checkerboard assay; assay type: functional; method in brief: as §4
Acinetobacter baumannii [19] = assay: Potentiation of minocycline-induced antibacterial activity against multidrug-resistant Acinetobacter baumannii AB031 at 4 ug/ml after 18 hrs by checkerboard assay; assay type: functional; method in brief: as §4
Pseudomonas aeruginosa [20] = assay: Bactericidal activity against Pseudomonas aeruginosa PAO1 at 0.125 times antibacterial MIC after 6 hrs; assay type: functional
Pseudomonas aeruginosa [21] = assay: Potentiation of minocycline-induced bactericidal activity against Pseudomonas aeruginosa PAO1 at 0.125 times antibacterial MIC after 90 mins; assay type: functional
Method in brief: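 Combination time-kill in PAO1 (LB, 37 °C). Aliquots taken at 0–360 min, serially diluted in PBS, plated on LB agar, and CFU counted after 20 h at 37 °C.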

[22] = Toxicity in Galleria mellonella assessed as survival rate at 200 mg/kg for 4 days relative to control; assay type: organism-based; settings: in vivo
Method in brief: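 Galleria mellonella larvae, about 250 mg each, were used within 7 days of delivery. Compound alone was injected at 100 and 200 mg/kg with no bacterial challenge, ten larvae per group. Larvae were kept at 37 °C and survival was scored over 96 h.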

SMILES: Cl.Cl.Cl.Cl.Cl.Cl.Cl.NCCCC[C@H](N)C(=O)N(CCCCCCCCCCCCO[C@@H]1[C@@H](O[C@H]2O[C@H](CO)[C@@H](O)[C@H](N)[C@H]2O)[C@H](N)C[C@H](N)[C@H]1O[C@H]1O[C@H](CN)[C@@H](O)C[C@H]1N)Cc1c2ccccc2c(Cl)c2ccccc12
- MIC (Staphylococcus aureus): 8 µg/mL
- MIC (Streptococcus pneumoniae): 32 µg/mL
- MIC (Pseudomonas aeruginosa [1]): 16 µg/mL
- MIC [2]: > 128 µg/mL
- MIC (Pseudomonas aeruginosa [3]): 8 µg/mL
- MIC (Pseudomonas aeruginosa [4]): 16 µg/mL
- MIC (Pseudomonas aeruginosa [5]): 1 µg/mL
- MIC (Pseudomonas aeruginosa [6]): 2 µg/mL
- MIC (Pseudomonas aeruginosa [7]): 1 µg/mL
- MIC (Pseudomonas aeruginosa [8]): 4 µg/mL
- fractional inhibitory concentration index (FICI) (Pseudomonas aeruginosa [9]): 2.031
- fold change (FC) (Pseudomonas aeruginosa [10]): 128
- fractional inhibitory concentration index (FICI) (Pseudomonas aeruginosa [11]): 0.039
- fractional inhibitory concentration index (FICI) (Pseudomonas aeruginosa [12]): 0.079
- fold change (FC) (Pseudomonas aeruginosa [13]): 128
- fractional inhibitory concentration index (FICI) (Pseudomonas aeruginosa [14]): 0.266
- fractional inhibitory concentration index (FICI) (Pseudomonas aeruginosa [15]): 0.5
- MIC (Acinetobacter baumannii [16]): 16 to 32 µg/mL
- MIC (Klebsiella pneumoniae): 256 µg/mL
- MIC (Acinetobacter baumannii [17]): 8 µg/mL
- fractional inhibitory concentration index (FICI) (Acinetobacter baumannii [18]): 0.375
- fractional inhibitory concentration index (FICI) (Acinetobacter baumannii [19]): 0.625
- Activity (Pseudomonas aeruginosa [20]): inactive
- Activity (Pseudomonas aeruginosa [21]): Active
- survival at 96 h [22]: 100%
